The text below walks through data of ChEMBL document CHEMBL5042469, “Unique Molecular Interaction with the Histone Deacetylase 6 Catalytic Tunnel: Crystallographic and Biological Characterization of a Model Chemotype” (J Med Chem, 2021).

The IC50 is the concentration that gives 50% inhibition.

The subject of assay [1] is HeLa. Description: Anti-proliferative activity against human HeLa cells assessed as cell viability measured after 72 hrs by Cell-Titer assay. Type of assay: functional, cell-based. In a few lines:
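HeLa cells grown in DMEM with 10% FBS were plated in 96-well plates. After 24 h they were treated with compound or 0.5% DMSO vehicle. CellTiter-Blue was added at 72 h and read at 560/590 nm fluorescence. IC50 from non-linear regression.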

The nature of assay [2]: Anti-proliferative activity against human AR230 cells assessed as cell viability measured after 72 hrs by Cell-Titer assay. Type of assay: functional, cell-based. In a few lines:
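AR230 cells were maintained in RPMI-1640 with 10% FBS, 2 mM L-glutamine and 1 μM imatinib. Cells were plated in 96-well plates and dosed after 24 h, with 0.5% DMSO as vehicle. CellTiter-Blue fluorescence was read at 560/590 nm after 72 h. IC50 by non-linear regression.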

The subject of assay [3] is OCI-AML-3. Description: Anti-proliferative activity against human AML-3 cells assessed as cell viability measured after 72 hrs by Cell-Titer assay. Conditions: OCI-AML-3, 72 h. It is filed as functional, cell-based. In short, it runs like this: (§1)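 Cells in RPMI-1640 with 10% FBS (AML3 in IMDM with 10% FBS). Cells were plated in 96-well plates, and after 24 h compounds or vehicle (0.5% DMSO) were added. CellTiter-Blue was added after 72 h and fluorescence was read at 560/590 nm. IC50 was obtained by non-linear regression.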

In assay [4] the test system is BV-173. Description: Anti-proliferative activity against human BV-173 cells assessed as cell viability measured after 72 hrs by Cell-Titer assay. It is filed as functional, cell-based. Conditions: BV-173, 72 h. In short, it runs like this: as §1
Assay [5] has as its target T1, Protein deacetylase HDAC6 (Homo sapiens) (UniProt Q9UBN7).
T1 sequence (whole entry): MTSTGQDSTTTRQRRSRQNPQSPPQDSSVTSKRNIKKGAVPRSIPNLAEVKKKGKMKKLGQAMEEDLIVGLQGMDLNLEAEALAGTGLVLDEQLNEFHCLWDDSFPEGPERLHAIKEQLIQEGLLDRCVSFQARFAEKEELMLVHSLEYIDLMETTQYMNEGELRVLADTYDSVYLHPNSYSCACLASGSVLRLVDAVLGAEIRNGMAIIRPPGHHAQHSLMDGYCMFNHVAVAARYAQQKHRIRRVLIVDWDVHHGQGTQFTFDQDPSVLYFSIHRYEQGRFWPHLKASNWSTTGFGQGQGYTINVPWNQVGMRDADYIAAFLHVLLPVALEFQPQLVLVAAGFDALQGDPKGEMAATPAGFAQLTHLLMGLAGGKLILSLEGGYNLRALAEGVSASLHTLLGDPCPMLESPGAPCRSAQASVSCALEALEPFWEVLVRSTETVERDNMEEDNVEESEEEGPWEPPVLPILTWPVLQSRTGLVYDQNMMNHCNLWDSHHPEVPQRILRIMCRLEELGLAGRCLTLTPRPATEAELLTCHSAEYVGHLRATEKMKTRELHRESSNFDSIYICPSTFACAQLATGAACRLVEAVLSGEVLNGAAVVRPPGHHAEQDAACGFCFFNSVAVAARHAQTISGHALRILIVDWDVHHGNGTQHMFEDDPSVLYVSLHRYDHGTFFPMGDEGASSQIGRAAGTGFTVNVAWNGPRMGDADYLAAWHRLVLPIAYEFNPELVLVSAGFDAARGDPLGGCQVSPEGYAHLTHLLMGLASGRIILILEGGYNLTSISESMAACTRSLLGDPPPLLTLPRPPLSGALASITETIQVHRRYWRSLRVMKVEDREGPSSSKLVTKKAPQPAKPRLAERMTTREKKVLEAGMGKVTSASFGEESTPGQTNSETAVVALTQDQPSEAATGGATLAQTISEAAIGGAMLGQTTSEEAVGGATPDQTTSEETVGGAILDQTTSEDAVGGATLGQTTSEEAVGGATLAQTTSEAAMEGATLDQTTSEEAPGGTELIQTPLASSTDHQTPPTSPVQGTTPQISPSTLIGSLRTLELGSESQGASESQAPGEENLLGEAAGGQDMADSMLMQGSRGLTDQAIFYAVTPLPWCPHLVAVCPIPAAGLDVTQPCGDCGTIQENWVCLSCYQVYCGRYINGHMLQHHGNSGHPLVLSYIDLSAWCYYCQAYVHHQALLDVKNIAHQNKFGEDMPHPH
Kind of assay: Inhibition of HDAC6 in human HeLa cells assessed as acetylation of alpha tubulin accumulation at 2 uM by DAPI staining based immunofluorescent assay. It is filed as cell-based. In short, it runs like this:
(§2)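 HeLa cells plated to sub-confluency and treated after 24 h with compound at 0.1 or 2 μM for 6 h; DMSO served as vehicle control. Cells were fixed (4% formaldehyde), permeabilized (1% Triton X-100) and blocked in 5% BSA for 1 h at room temperature. Staining used anti-acetyl-α-tubulin (1:100) plus anti-acetyl-H3 Lys18 (1:50) with DAPI counterstain, then imaging and quantification. Values are the mean of duplicates.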

In assay [6] the target is T1, Protein deacetylase HDAC6 (Homo sapiens). Kind of assay: Inhibition of HDAC6 in human MV4-11 cells assessed as increase in acetylation of alpha tubulin at 0.25 uM by Western blot analysis. Type of assay: cell-based. In a few lines: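 MV4-11 cells incubated with compound for 6 h (0.25–1 μM range), then lysed in RIPA buffer. Lysates were BCA-quantified and run on 4–20% SDS-PAGE, then transferred to nitrocellulose and blocked in 5% milk/PBST. Primary anti-acetyl-α-tubulin mouse monoclonal and HSC70 (1:1000) were applied overnight at 4 °C, followed by HRP anti-mouse (1:5000) and ECL detection.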

The test system of assay [7] is MOLM-13. Description: Anti-proliferative activity against human MOLM-13 cells assessed as cell viability measured after 72 hrs by Cell-Titer assay. Conditions: MOLM-13, 72 h. Type of assay: functional, cell-based. In short, it runs like this:
as §1

Assay [8] concerns the target T1, Protein deacetylase HDAC6 (Homo sapiens). Kind of assay: Inhibition of HDAC6 in human HeLa cells assessed as acetylation of alpha tubulin accumulation at 0.1 uM by DAPI staining based immunofluorescent assay. It is filed as cell-based. In short, it runs like this:
as §2

The subject of assay [9] is RPMI-8226. Kind of assay: Anti-proliferative activity against human RPMI-8226 cells assessed as cell viability measured after 72 hrs by Cell-Titer assay. It is filed as functional, cell-based. Conditions: RPMI-8226, 72 h. In short, it runs like this: as §1
Assay [10] relates to U-87 MG. Description: Anti-proliferative activity against human U87G cells assessed as cell viability measured after 72 hrs by Cell-Titer assay. It is filed as functional, cell-based, U-87MG ATCC. In short, it runs like this: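 U87G cells grown in EMEM with 10% FBS were plated in 96-well plates and dosed after 24 h, with 0.5% DMSO as vehicle. CellTiter-Blue read-out at 560/590 nm fluorescence after 72 h. IC50 by non-linear regression.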

The subject of assay [11] is MM1.S. Description: Anti-proliferative activity against human MM1.S cells assessed as cell viability measured after 72 hrs by Cell-Titer assay. Type of assay: functional, cell-based. In a few lines: as §1
Assay [12] has as its system MV4-11. Description: Anti-proliferative activity against human MV4-11 cells assessed as cell viability measured after 72 hrs by Cell-Titer assay. The conditions noted are these: MV4-11, 72 h. Type of assay: functional, cell-based. In a few lines: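 MV4-11 cells grown in IMDM with 10% FBS were plated in 96-well plates. After 24 h, compounds or vehicle (0.5% DMSO) were added. After 72 h, CellTiter-Blue was added and fluorescence was read at 560/590 nm. IC50 came from non-linear regression.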

The nature of assay [13]: Anti-proliferative activity against human MRC9 cells assessed as cell viability measured after 72 hrs by Cell-Titer assay. Type of assay: functional, cell-based. The conditions noted are these: MRC9, 72 h. In short, it runs like this: as §1
Assay [14] relates to Jurkat. Description: Anti-proliferative activity against human Jurkat cells assessed as cell viability measured after 72 hrs by Cell-Titer assay. Type of assay: functional, cell-based. In a few lines: as §1

Activity calls are given as the source filed them. The calls are words filed in the database; no cut-off is given here. Bounds are passed on as bounds.

Turning to `O=C(NO)c1ccc(CN(Cc2cccnc2)S(=O)(=O)c2cc(F)c(F)c(F)c2F)cc1`, the IC50 in [1] amounted to 3.5 µM; in assay [2], 1500 nM; in assay [3], 3.3 µM; in [4], 1700 nM; in assay [7], 2 µM; in assay [9] it was 0.7 µM. Also, the IC50 in assay [10] was 2 µM; in [11], 700 nM; in assay [12], 600 nM; in [13], greater than 50 µM; in assay [14] it was 1900 nM. Besides, the result in assay [5] and in assay [6] was Active. Further, the outcome in [8] was inactive.

Consider `O=C(CCCCCCNC(=O)c1cnc(N(c2ccccc2)c2ccccc2Cl)nc1)NO` [CITARINOSTAT], for which the IC50 in assay [1] was found to be 7 µM; in [2] it was 4300 nM; in [3], 7.7 µM; in [4], 900 nM; in assay [7], 13.5 µM; in assay [9], 6.5 µM. The IC50 in [10] was 9.1 µM; in assay [11] it was 1600 nM; in assay [12], 1200 nM; in [13], 30.4 µM; in assay [14], 1200 nM. Besides, the outcome in assay [5] and in assay [8] was inactive. In addition, the result in assay [6] was Active.
